By IC50 is commonly meant the concentration at which inhibition is half-maximal. The term inhibition denotes the relative decrease from the control value, in per cent.

This is an account of results in ChEMBL document CHEMBL3875206, “Design, synthesis and biological evaluation of 4'-aminochalcone-rivastigmine hybrids as multifunctional agents for the treatment of Alzheimer's disease” (Bioorg Med Chem, 2017).

The target of series [1] is T1, Amine oxidase [flavin-containing] B (Homo sapiens, UniProt P27338).
T1 sequence (P27338 whole entry): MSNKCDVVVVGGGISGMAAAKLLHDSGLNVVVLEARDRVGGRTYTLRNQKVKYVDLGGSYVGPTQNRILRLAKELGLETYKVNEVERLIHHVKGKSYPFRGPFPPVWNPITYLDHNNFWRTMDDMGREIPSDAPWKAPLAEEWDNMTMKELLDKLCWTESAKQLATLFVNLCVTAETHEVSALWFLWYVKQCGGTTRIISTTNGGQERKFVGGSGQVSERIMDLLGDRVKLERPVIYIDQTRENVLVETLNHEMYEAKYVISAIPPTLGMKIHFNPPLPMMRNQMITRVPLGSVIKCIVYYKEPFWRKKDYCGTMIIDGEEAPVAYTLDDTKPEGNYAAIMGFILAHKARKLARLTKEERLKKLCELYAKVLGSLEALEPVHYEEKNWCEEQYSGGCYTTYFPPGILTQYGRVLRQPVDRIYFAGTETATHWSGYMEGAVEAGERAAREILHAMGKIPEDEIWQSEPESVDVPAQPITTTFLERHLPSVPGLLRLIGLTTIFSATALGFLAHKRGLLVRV
The series can be described thus: Inhibition of recombinant human MAO-B expressed in baculovirus infected High 5 insect cells using kynuramine as substrate incubated for 30 mins by spectrofluorometric method. The format is cell-based.

Series [2] in a line: Inhibition of Cu2+-mediated aggregation of amyloid beta (1-42) (unknown origin) at 25 uM after 24 hrs by thioflavin T fluorescence-based fluorimetric method relative to control. The format is functional. Summed up: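 HFIP-pretreated Aβ1-42 (25 µM) was incubated with Cu2+ (25 µM), with or without compound (25 µM final), in 20 mM HEPES/150 mM NaCl pH 6.6 at 37 °C for 24 h. 5 µM ThT in 50 mM glycine-NaOH pH 8.5 was then added. Fluorescence was read at ex 446/em 490 nm. Percent inhibition was taken versus no-inhibitor control after background subtraction, in triplicate.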

For series [3], the target named is Amyloid-beta precursor protein (Homo sapiens) (UniProt P05067). The series can be described thus: Inhibition of self-induced aggregation of amyloid beta (1-42) (unknown origin) at 25 uM after 24 hrs by thioflavin T fluorescence-based fluorimetric method relative to control. In outline:
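Aβ1-42 was pretreated in HFIP, dried and stocked in DMSO. Aβ1-42 (25 µM final) was incubated with compound (25 µM final) in 50 mM phosphate buffer pH 7.4 at 37 °C for 24 h. 5 µM ThT in 50 mM glycine-NaOH pH 8.5 was then added. Fluorescence was read at ex 446/em 490 nm. Inhibition = (1−IFi/IFc)×100 after background subtraction, in triplicate.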

The species entered for another series is Homo sapiens. Nature of the series: Selectivity index, ratio of IC50 for recombinant human MAO-A expressed in baculovirus infected High 5 insect cells to IC50 for recombinant human MAO-B expressed in baculovirus infected High 5 insect cells. Summed up:
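Recombinant human MAO-A or MAO-B (7.5 µg/mL) with kynuramine substrate in 100 mM potassium phosphate pH 7.4 (KCl-isotonic), <4% DMSO, 30 min at 37 °C. Stopped with 2 N NaOH. Single-point inhibition at 10 µM. IC50 from six-concentration sigmoidal curves, triplicate. SI = IC50(MAO-A)/IC50(MAO-B).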

A short description of series [4]: Antioxidant activity assessed as trolox equivalents of AAPH radical scavenging activity at 5 uM preincubated for 15 mins followed by AAPH addition measured every 60 sec for 90 mins by ORAC-FL assay. The format is functional. In outline:
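Peroxyl radicals generated by AAPH (12 mM final) at 37 °C in phosphate buffer pH 7.4 with fluorescein (150 nM final). Sample and fluorescein were preincubated 15 min before AAPH addition. Fluorescence (ex 485/em 535 nm) was read every 60 s for 90 min.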

A further series addresses Acetylcholinesterase (Electrophorus electricus, UniProt O42275). Nature of the series: Inhibition of electric eel AChE using acetylthiocholine iodide as substrate incubated for 15 mins by Ellman's method. Summed up: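 Ellman spectrophotometric assay: electric eel AChE 0.05 U/mL final, acetylthiocholine iodide 1 mmol/L, phosphate buffer pH 8.0, range of compound concentrations.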

Series [5] concerns the target T2, Amine oxidase [flavin-containing] A (Homo sapiens, UniProt P21397).
T2 sequence (P21397 whole entry): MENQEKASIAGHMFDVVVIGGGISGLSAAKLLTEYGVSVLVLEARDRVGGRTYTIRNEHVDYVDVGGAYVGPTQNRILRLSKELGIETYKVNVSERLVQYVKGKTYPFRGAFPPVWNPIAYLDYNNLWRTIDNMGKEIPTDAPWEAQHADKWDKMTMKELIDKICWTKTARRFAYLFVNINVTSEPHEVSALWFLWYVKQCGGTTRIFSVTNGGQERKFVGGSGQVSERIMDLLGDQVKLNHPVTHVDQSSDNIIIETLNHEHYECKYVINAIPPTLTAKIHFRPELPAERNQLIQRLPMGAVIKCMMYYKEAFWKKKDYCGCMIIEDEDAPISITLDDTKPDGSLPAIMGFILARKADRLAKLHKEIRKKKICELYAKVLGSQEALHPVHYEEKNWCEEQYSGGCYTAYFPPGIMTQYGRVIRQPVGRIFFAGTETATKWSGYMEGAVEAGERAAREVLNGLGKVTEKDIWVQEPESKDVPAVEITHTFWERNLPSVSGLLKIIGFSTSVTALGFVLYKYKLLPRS
The series can be described thus: Inhibition of recombinant human MAO-A expressed in baculovirus infected High 5 insect cells using kynuramine as substrate incubated for 30 mins by spectrofluorometric method.

Series [6] in a line: Inhibition of rat serum BuChE at 50 uM using butyrylthiocholine iodide as substrate incubated for 15 mins by Ellman's method relative to control. The settings on record: 0.25 h. In outline:
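Ellman method with 25% rat serum as BuChE source, butyrylthiocholine iodide 1 mmol/L, phosphate buffer pH 7.4, absorbance at 405 nm. Compounds tested at 50 µM. […] Triplicate wells.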
(Ellman's reagent forms a yellow product with free thiols.)

A short description of series [7]: Inhibition of rat serum BuChE using butyrylthiocholine iodide as substrate incubated for 15 mins by Ellman's method. Summed up: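 Rat serum BuChE (25% serum) by Ellman method, butyrylthiocholine iodide 1 mmol/L, phosphate buffer pH 7.4, read at 405 nm. Compound concentrations varied, each in triplicate.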
The target of series [8] is T1, Amine oxidase [flavin-containing] B. The series can be described thus: Potency index, ratio of iproniazid IC50 to compound IC50 for recombinant human MAO-B expressed in baculovirus infected High 5 insect cells.
Series [9] is described as follows: Permeability of compound at 100 ug/ml after 18 hrs by PAMPA. The format is ADME. Particulars: read-out: permeability. On the technique in general: In PAMPA a lipid-coated filter parts donor from acceptor wells.
A short description of series [10]: Metal chelating activity assessed as compound-Al3+ complex formation by measuring shift in maximum absorption wavelength at 37.5 uM after 30 mins by UV-vis spectrophotometric method. The format is physicochemical. Particulars: 0.5 h. Summed up: (§1)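 Difference UV-vis spectra (200-600 nm) of compound and metal salt (CuCl2 or AlCl3), each 37.5 µM final, after 30 min at room temperature. Spectra of metal alone and compound alone were subtracted from the mixture spectrum.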

The nature of series [11]: Metal chelating activity assessed as compound-Cu2+ complex formation by measuring shift in maximum absorption wavelength at 37.5 uM after 30 mins by UV-vis spectrophotometric method. In kind it is physicochemical. Particulars: 0.5 h. Summed up:
as §1

Series [12] deals with T1, Amine oxidase [flavin-containing] B. The series can be described thus: Potency index, ratio of rasagiline IC50 to compound IC50 for recombinant human MAO-B expressed in baculovirus infected High 5 insect cells.
For series [13], the target named is Acetylcholinesterase (Electrophorus electricus) (UniProt O42275). The series can be described thus: Mixed-type inhibition of electric eel AChE at 2.5 to 10 uM using varying levels of acetylthiocholine iodide as substrate preincubated for 15 mins followed by substrate addition by Lineweaver-Burk plot analysis. In outline: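 Kinetics with EeAChE in 0.1 M phosphate pH 8.0 with DTNB. Three inhibitor concentrations preincubated with enzyme 15 min at 37 °C, then acetylthiocholine added at 0.1–0.4 mM. Read at 412 nm. Weighted least-squares Lineweaver–Burk plots; slopes replotted against inhibitor concentration. No-inhibitor controls run in parallel.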
Chain of Acetylcholinesterase (Electrophorus electricus) (O42275 24-633 limits assumed): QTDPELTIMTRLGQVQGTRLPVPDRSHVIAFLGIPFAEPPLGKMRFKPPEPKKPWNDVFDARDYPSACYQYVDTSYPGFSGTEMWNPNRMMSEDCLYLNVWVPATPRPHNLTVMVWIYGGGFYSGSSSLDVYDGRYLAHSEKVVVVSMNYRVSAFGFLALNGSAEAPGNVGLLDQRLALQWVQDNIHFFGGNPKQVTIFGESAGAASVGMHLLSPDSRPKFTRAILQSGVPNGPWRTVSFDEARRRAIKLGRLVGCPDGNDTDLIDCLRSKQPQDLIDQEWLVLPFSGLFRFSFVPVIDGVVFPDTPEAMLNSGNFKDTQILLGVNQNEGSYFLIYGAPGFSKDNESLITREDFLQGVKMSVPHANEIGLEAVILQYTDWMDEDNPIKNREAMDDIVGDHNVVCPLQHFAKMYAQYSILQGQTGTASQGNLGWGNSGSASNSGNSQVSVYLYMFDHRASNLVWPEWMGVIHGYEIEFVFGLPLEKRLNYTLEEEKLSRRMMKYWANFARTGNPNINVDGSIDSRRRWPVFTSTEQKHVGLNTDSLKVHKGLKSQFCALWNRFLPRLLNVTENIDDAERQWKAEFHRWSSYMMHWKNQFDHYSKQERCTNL

A short description of series [14]: Metal chelating activity assessed as mole fraction of compound required to show 1:1 stoichiometry for Cu2+-compound complex at 37.5 uM after 30 mins by UV-vis spectrophotometric method. In kind it is physicochemical. Particulars: 0.5 h. In outline:
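Molar ratio method: a methanol solution of compound (37.5 µM final) was titrated with CuCl2 (3.75-150 µM final). Absorbance at 474 nm was taken after subtracting CuCl2 and compound spectra and plotted against the compound mole fraction. The intersection of the linear segments gave the stoichiometry.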

Series [15] deals with T2, Amine oxidase [flavin-containing] A. Nature of the series: Inhibition of recombinant human MAO-A expressed in baculovirus infected High 5 insect cells at 10 uM using kynuramine as substrate incubated for 30 mins by spectrofluorometric method relative to control. The settings on record: 0.5 h. In outline: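 Recombinant human MAO-A or MAO-B (7.5 µg/mL) with kynuramine substrate in 100 mM potassium phosphate pH 7.4 (KCl-isotonic), <4% DMSO, 30 min at 37 °C. Stopped with 2 N NaOH. 4-Hydroxyquinoline was measured fluorometrically (ex 310/em 400 nm) against a calibration curve. Single-point inhibition at 10 µM. IC50 from six-concentration sigmoidal curves, triplicate. SI = IC50(MAO-A)/IC50(MAO-B).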

Molecules are shown by their SMILES. Calls of active or inactive are those of the source. No cut-off for these calls is given here.

Chain of Amyloid-beta precursor protein (Homo sapiens) (P05067 whole entry): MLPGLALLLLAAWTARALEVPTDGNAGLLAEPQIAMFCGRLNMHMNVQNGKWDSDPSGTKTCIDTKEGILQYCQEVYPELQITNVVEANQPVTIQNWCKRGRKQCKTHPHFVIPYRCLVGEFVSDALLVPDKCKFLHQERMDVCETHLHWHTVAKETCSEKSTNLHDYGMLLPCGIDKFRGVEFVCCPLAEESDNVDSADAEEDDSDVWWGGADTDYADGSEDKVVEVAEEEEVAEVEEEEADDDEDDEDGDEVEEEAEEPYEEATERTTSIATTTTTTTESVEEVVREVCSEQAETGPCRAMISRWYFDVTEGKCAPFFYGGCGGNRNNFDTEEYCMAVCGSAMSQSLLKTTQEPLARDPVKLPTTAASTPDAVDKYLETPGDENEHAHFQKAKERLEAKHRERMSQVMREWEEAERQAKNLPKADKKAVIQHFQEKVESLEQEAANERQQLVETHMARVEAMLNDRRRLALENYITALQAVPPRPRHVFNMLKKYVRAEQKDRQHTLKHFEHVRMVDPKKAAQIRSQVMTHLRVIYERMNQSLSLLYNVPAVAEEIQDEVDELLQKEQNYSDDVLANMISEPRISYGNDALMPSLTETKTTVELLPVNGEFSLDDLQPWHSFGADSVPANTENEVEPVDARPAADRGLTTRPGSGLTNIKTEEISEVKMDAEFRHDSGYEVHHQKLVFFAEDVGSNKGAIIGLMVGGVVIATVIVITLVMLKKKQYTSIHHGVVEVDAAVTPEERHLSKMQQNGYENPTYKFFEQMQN
Chain of Acetylcholinesterase (O42275 whole entry): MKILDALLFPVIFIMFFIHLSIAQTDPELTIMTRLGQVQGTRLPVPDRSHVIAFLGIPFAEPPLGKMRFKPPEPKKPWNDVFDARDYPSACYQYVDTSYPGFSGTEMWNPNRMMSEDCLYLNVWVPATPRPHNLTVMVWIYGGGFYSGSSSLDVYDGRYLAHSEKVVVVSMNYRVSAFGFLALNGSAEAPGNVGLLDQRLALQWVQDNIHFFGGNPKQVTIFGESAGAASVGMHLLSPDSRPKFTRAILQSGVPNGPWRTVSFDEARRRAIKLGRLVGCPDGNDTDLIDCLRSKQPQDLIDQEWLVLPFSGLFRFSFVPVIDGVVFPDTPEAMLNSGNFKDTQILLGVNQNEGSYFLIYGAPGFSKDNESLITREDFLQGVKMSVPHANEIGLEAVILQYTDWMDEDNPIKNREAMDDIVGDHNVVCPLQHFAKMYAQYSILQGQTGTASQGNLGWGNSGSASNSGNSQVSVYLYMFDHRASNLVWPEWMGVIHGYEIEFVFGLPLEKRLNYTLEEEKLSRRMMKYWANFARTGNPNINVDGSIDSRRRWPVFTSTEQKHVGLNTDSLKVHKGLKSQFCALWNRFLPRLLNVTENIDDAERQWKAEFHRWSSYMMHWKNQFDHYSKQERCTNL

On to `CN(C)C(=O)Oc1ccc(C(=O)/C=C/c2ccc(N(C)C)cc2)c(O)c1`, for which the IC50 in series [1] worked out at 2480 nM; at Acetylcholinesterase, 32.6 µM; in [5], 10.2 µM. Moreover, the inhibition in series [2] worked out at 77.9%; in series [3], 90.8%. Moreover, the Ratio IC50 in the series filed under Homo sapiens came to 4.11. In addition, in series [4], the Activity is 2.62 µMequiv/µM. Further, the “inhibition (INH)” value in series [6] is given as below 10%.

Consider `CN(C)c1ccc(/C=C/C(=O)c2ccc(O)cc2O)cc1`, for which the results for the IC50 (in series [1]; against Acetylcholinesterase; in series [5]) were 310 nM, 78.2 µM and 4.06 µM, respectively. Also, the inhibition came out at 60.1% in series [2] and 77.7% in series [3]. In addition, the Ratio IC50 in the series filed under Homo sapiens was found to be 13.4. In addition, in series [4], the Activity amounted to 2 µMequiv/µM. The “inhibition (INH)” value in series [6] is given as below 10%.

In series [7], `CCN(C)C(=O)Oc1cccc([C@H](C)N(C)C)c1` [RIVASTIGMINE] yielded an IC50 of 2860 nM.

For the compound `CN(C)c1ccc(/C=C/C(=O)c2ccc(OC(=O)N3CCCC3)cc2O)cc1`, the “Ratio IC50” value in series [8] was above 26.7; in [12] it was 2. For the same compound, the Papp at 18 h, 100 ug/ml in [9] stood at 7.03 ×10⁻⁶ cm/s. Also, the values for the IC50 (in series [1]; against Acetylcholinesterase) were 290 nM and 4.91 µM, respectively. Further, the inhibition in series [2] turned out to be 79.7%; in [3], 89.5%. Besides, the Activity entry in series [10] is “Active”; in series [4] it was 2.83 µMequiv/µM; in [11] it was “Active”; in series [14], 0.98 molar ratio. In addition, in series [6], the “inhibition (INH)” value is below 10%. In [13], the inhibition result was “Active”. For the same compound, in [15], the inhibition at 10 µM was 12.8%.
